The text below walks through data of ChEMBL document CHEMBL4387746, “Chemical conversion of nicotinamide into type I positive allosteric modulator of α7 nAChRs” (Bioorg Med Chem Lett, 2019).

Common to all, as to type: cell-based
The target of assay [1] is T1, Neuronal acetylcholine receptor subunit alpha-7 (Homo sapiens, UniProt P36544). Briefly: Positive allosteric modulation activity at human alpha7 nAChR expressed in Xenopus laevis oocytes assessed as increase in acetylcholine-induced channel current at 10 uM at -90 mV holding potential preincubated for 2 mins followed by co-application with acetylcholine for 10 secs by two-electrode voltage clamp method relative to control. The method in brief: (§1)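 Human α7 nAChR expressed in Xenopus laevis oocytes and recorded by two-electrode voltage clamp. Each compound was tested at 10 μM with 100 μM ACh. Data come from 2–5 individual oocytes.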
A general note: In two-electrode clamp one electrode senses voltage and the other passes current.

The target of assay [2] is T1, Neuronal acetylcholine receptor subunit alpha-7. Briefly: Agonist activity at human alpha7 nAChR expressed in Xenopus laevis oocytes assessed as increase in channel current at -90 mV holding potential by two-electrode voltage clamp method.
For assay [3] the target is unchanged. Briefly: Positive allosteric modulation activity at human alpha7 nAChR expressed in Xenopus laevis oocytes assessed as increase in acetylcholine-induced channel current at -90 mV holding potential preincubated for 2 mins followed by co-application with acetylcholine for 10 secs by two-electrode voltage clamp method. The method in brief:
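Human α7 nAChR was recorded in Xenopus oocytes by two-electrode voltage clamp, with 100 μM ACh as agonist. EC50 is the compound concentration giving half of the maximum activation effect. Data come from 2–5 individual oocytes.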

For assay [4] the target is unchanged. Briefly: Positive allosteric modulation activity at alpha7 nAChR (unknown origin) expressed in Xenopus laevis oocytes assessed as increase in acetylcholine-induced channel current at 10 uM at -90 mV holding potential by two-electrode voltage clamp method relative control. The method in brief:
as §1

Assay [5] shares this target. Briefly: Positive allosteric modulation activity at human alpha7 nAChR expressed in Xenopus laevis oocytes assessed as increase in acetylcholine-induced channel current by measuring maximum efficacy of acetylcholine at 10 uM at -90 mV holding potential preincubated for 2 mins followed by co-application with acetylcholine for 10 secs by two-electrode voltage clamp method (reference value: 339%). The gist of the method: (§2)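 ACh concentration-response on α7-expressing Xenopus oocytes, run without compound or after 2 min preincubation with 10 μM compound. Peak currents were normalised to the current evoked by 100 μM ACh alone. Curves were fitted for Emax, ACh EC50 and Hill coefficient, n = 4 per point.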

Assay [6] shares this target. Briefly: Positive allosteric modulation activity at human alpha7 nAChR expressed in Xenopus laevis oocytes assessed as increase in acetylcholine-induced channel current at 0.1 uM to 30 uM at -90 mV holding potential preincubated for 2 mins followed by co-application with acetylcholine for 10 secs by two-electrode voltage clamp method relative to control. The method in brief: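 A control current to 100 μM ACh alone was recorded first. Oocytes expressing α7 nAChR were then preincubated 2 min with compound at 0.1–30 μM, followed by co-application with 100 μM ACh for 10 s. Peak currents were normalised to the 100 μM ACh-alone amplitude. Data were fitted for EC50, Emax and Hill coefficient, n = 4 per point.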

Assay [7] shares this target. Briefly: Induction of desensitization of human alpha7 nAChR expressed in Xenopus laevis oocytes assessed as acetylcholine-induced channel desensitization time constant at 10 uM at -90 mV holding potential by two-electrode voltage clamp method (reference value: 6.37 +/- 2.56).
For assay [8] the target is unchanged. Briefly: Positive allosteric modulation activity at human alpha7 nAChR expressed in Xenopus laevis oocytes assessed as increase in acetylcholine-induced channel current by measuring maximum efficacy of acetylcholine at 10 uM at -90 mV holding potential preincubated for 2 mins followed by co-application with acetylcholine for 10 secs by two-electrode voltage clamp method relative to control. The method in brief: as §2

Assay [9] has as its target Neuronal acetylcholine receptor; alpha3/beta4 (Rattus norvegicus) (UniProt P04757+P12392). Briefly: Positive allosteric modulation activity at rat alpha3beta4 nAChR expressed in Xenopus laevis oocytes assessed as increase in acetylcholine-induced channel current at 10 uM at -90 mV holding potential preincubated for 2 mins followed by co-application with acetylcholine for 10 secs by two-electrode voltage clamp method relative to control.

The target of assay [10] is Neuronal acetylcholine receptor; alpha4/beta2 (Rattus norvegicus) (UniProt P09483+P12390). Briefly: Positive allosteric modulation activity at rat alpha4beta2 nAChR expressed in Xenopus laevis oocytes assessed as increase in acetylcholine-induced channel current at 10 uM at -90 mV holding potential preincubated for 2 mins followed by co-application with acetylcholine for 10 secs by two-electrode voltage clamp method relative to control.

Assay [11] has as its target T2, 5-hydroxytryptamine receptor 3A (Homo sapiens) (UniProt P46098).
T2 sequence (whole entry): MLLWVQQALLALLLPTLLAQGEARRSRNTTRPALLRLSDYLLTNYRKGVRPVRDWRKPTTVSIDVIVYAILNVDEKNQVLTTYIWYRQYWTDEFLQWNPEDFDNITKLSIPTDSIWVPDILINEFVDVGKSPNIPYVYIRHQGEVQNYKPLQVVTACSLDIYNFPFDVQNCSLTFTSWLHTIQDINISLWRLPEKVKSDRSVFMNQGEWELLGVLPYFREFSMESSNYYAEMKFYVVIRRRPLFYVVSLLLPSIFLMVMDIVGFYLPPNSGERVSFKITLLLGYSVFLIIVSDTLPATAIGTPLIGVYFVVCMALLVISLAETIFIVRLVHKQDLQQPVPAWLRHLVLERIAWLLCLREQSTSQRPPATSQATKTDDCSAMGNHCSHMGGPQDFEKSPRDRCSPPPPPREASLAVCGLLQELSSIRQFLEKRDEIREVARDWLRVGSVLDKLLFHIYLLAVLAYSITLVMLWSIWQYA
Briefly: Positive allosteric modulation activity at human 5-HT3A receptor expressed in Xenopus laevis oocytes assessed as increase in acetylcholine-induced channel current at 10 uM at -90 mV holding potential preincubated for 2 mins followed by co-application with acetylcholine for 10 secs by two-electrode voltage clamp method relative to control.

Active and inactive are the calls of the source. No cut-off for these calls is given here.

T1 sequence (P36544 whole entry): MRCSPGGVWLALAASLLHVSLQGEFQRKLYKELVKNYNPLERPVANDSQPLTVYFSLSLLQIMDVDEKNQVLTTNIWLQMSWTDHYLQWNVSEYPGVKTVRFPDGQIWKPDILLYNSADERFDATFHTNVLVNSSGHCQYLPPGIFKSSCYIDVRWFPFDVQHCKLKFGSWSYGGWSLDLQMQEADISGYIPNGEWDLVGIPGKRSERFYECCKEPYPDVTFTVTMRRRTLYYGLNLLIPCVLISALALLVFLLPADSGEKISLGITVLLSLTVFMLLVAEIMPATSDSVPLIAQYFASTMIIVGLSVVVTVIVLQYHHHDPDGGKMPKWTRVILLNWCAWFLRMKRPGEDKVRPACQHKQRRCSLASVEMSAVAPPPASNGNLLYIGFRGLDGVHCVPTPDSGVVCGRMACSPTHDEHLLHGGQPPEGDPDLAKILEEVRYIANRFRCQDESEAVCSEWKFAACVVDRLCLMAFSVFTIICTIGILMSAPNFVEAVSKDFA

The Emax is the maximal effect, on the per cent scale that the assay sets. For the molecule `Cc1cccc(Cl)c1NC(=O)c1cc(-c2ccc([N+](=O)[O-])cc2)cnc1N`, the Emax in [1] amounted to 135%. In addition, the outcome in assay [2] was inactive.

A word on the EC50: it is the concentration at which the effect is half-maximal. As to `Cc1ccc(-c2cnc(N)c(C(=O)Nc3c(C)cccc3Cl)c2)cc1F`, the half-maximal effective concentration (EC50) in [3] turned out to be 3.31 µM. Also, in [1], the maximum response (Emax) came to 609%. In addition, the outcome in assay [2] was inactive.

Take `Cc1cc(-c2cnc(N)c(C(=O)Nc3ccccc3C)c2)ccc1F`: the maximal effect (Emax) in assay [1] is 156%. Also, the result in assay [2] was inactive.

For the molecule `CC(=O)Nc1ccc(-c2cnc(N)c(C(=O)Nc3c(C)cccc3Cl)c2)cc1`, in assay [1], the maximal effect (Emax) was found to be 109%. The outcome in assay [2] was inactive.

Regarding `Cc1cccc(Cl)c1NC(=O)c1cc(-c2ccoc2)cnc1N`, the Emax in assay [1] was found to be 111%. Moreover, in assay [2], the outcome was inactive.

As for `Cc1cccc(Cl)c1NC(=O)c1cc(-c2cccc(F)c2)cnc1N`, the Emax in [1] turned out to be 86%. Further, the outcome in [2] was inactive.

Consider `Cc1cccc(Cl)c1NC(=O)c1cc(-c2ccccc2)cnc1N`, for which the maximal response (Emax) in assay [1] amounted to 273%. Moreover, in assay [2], the result was inactive.

As to `CSc1ccc(-c2cnc(N)c(C(=O)Nc3c(C)cccc3Cl)c2)cc1`, in assay [3], the EC50 was determined as 4.96 µM. The maximum response (Emax) in assay [1] worked out at 774%. Besides, in assay [2], the result was inactive.

Turning to `COc1ccc(-c2ccc3ncn(-c4c(C)cccc4Cl)c(=O)c3c2)cc1`, the maximal response (Emax) in assay [4] was 65%.

Take `Cc1cccc(Cl)c1-n1cnc2ccc(-c3ccc(F)cc3)cc2c1=O`: the Emax in [4] is 76%.

Take `COc1cccc(-c2cnc(N)c(C(=O)Nc3c(C)cccc3Cl)c2)c1`: the Emax in assay [1] came to 212%. Moreover, in assay [2], the result was inactive.

Regarding `Cc1ccc(-c2cnc(N)c(C(=O)Nc3c(C)cccc3Cl)c2)cc1`, the concentration for a half-maximal effect (EC50) in [3] was 3.19 µM. For the same molecule, the Emax in [1] is 539%. In addition, the outcome in assay [2] was inactive.

With `Cc1cc(F)ccc1-c1cnc(N)c(C(=O)Nc2c(C)cccc2Cl)c1`, the maximum response (Emax) in assay [1] stood at 225%. For the same molecule, in assay [2], the result was inactive.

In the case of `COc1ccccc1-c1cnc(N)c(C(=O)Nc2c(C)cccc2Cl)c1`, the EC50 in [3] is 4.32 µM. The maximal effect (Emax) in [1] worked out at 1010%. Besides, the result in [2] was inactive.

Consider `Cc1cccc(Cl)c1NC(=O)c1cc(-c2ccc(Cl)cc2)cnc1N`, for which, in assay [1], the Emax was 278%. Moreover, the result in [2] was inactive.

Regarding `Cc1cccc(Cl)c1NC(=O)c1cc(-c2ccc(F)cc2Cl)cnc1N`, in assay [1], the Emax was found to be 186%. Further, in assay [2], the outcome was inactive.

As to `Cc1cccc(Cl)c1NC(=O)c1cc(-c2ccsc2)cnc1N`, the Emax in [1] is 153%. Further, the outcome in assay [2] was inactive.

Turning to `CCc1ccc(-c2cnc(N)c(C(=O)Nc3c(C)cccc3Cl)c2)cc1`, the EC50 in assay [3] came to 1.35 µM. For the same molecule, the Emax in assay [1] was 455%. In addition, the result in assay [2] was inactive.

Take `Cc1cccc(Cl)c1NC(=O)c1cc(-c2ccc(F)c(Cl)c2)cnc1N`: the EC50 in assay [3] came out at 5.49 µM. For the same molecule, the Emax in [1] came to 495%. Moreover, the outcome in assay [2] was inactive.

On to `Cc1cccc(Cl)c1NC(=O)c1cc(-c2ccccc2F)cnc1N`, for which, in [1], the maximum response (Emax) is 119%. Moreover, the outcome in [2] was inactive.

For `Cc1cccc(Cl)c1NC(=O)c1cc(-c2ccc(O)cc2)cnc1N`, the maximal response (Emax) in [1] worked out at 257%. In addition, the outcome in [2] was inactive.

Consider `Cc1cccc(Cl)c1NC(=O)c1cc(-c2ccc(C(F)(F)F)cc2)cnc1N`, for which the Emax in assay [1] was found to be 164%. In addition, in assay [2], the outcome was inactive.

For the molecule `Cc1cccc(Cl)c1NC(=O)c1cc(-c2ccc(F)cc2)ccc1N`, in assay [1], the Emax came to 136%. Further, the result in assay [2] was inactive.

With `Cc1cccc(Cl)c1NC(=O)c1cc(-c2ccc(F)cc2)cnc1N`, the EC50 in assay [3] worked out at 4.57 µM. Besides, the Emax in [1] came out at 604%. In addition, in [2], the result was inactive.

`Cc1cc(-c2cnc(N)c(C(=O)Nc3ccccc3)c2)ccc1F`: the Emax in [1] was 94%. In addition, in assay [2], the outcome was inactive.

Take `Cc1cccc(Cl)c1NC(=O)c1cc(-c2ccc(OC(F)(F)F)cc2)cnc1N`: the Emax in assay [1] stood at 153%. The result in [2] was inactive.

`Cc1cccc(Cl)c1-n1cnc2nc(SCc3ccccc3)sc2c1=O`: the maximal response (Emax) in [4] is 1630%.

On to `Cc1cc(-c2cnc(N)c(C(=O)Nc3c(C)cccc3Cl)c2)ccc1F`, for which the maximal effect (Emax) in assay [5] came out at 2170%; in assay [1] it was 1470%; in [9], 78%; in assay [10], 72%; in assay [11] it was 94%. Besides, the EC50 in assay [3] turned out to be 3.34 µM. Further, the Activity entry in assay [6] is “Dose-dependent effect”. The K in assay [7] worked out at 3.49. In addition, the fold change (FC) in assay [8] was found to be 7. In addition, the result in [2] was inactive.

As to `COc1ccc(-c2cnc(N)c(C(=O)Nc3c(C)cccc3Cl)c2)cc1`, the concentration for a half-maximal effect (EC50) in assay [3] came out at 8.5 µM. The maximal response (Emax) in assay [1] is 531%. In addition, the result in assay [2] was inactive.

`Cc1ccc(Nc2nc3ncn(-c4c(C)cccc4Cl)c(=O)c3s2)cc1`: the Emax in assay [4] stood at 1620%.

With `Cc1ccc(-c2cnc(N)c(C(=O)Nc3c(C)cccc3Cl)c2)c(F)c1`, in [1], the maximal response (Emax) is 372%. Also, in [2], the result was inactive.

With `Cc1cccc(Cl)c1NC(=O)c1cc(-c2ccc(Cl)c(F)c2)cnc1N`, the Emax in [1] stood at 229%. In addition, the outcome in assay [2] was inactive.

Regarding `Cc1cccc(Cl)c1NC(=O)c1cncc(-c2ccc(F)cc2)c1`, the Emax in assay [1] came to 248%. Also, the result in [2] was inactive.

On to `Cc1cccc(Cl)c1NC(=O)c1cncc(-c2ccc(Cl)cc2)c1`, for which the Emax in [1] came to 150%. Further, the result in [2] was inactive.

On to `Cc1cccc(Cl)c1NC(=O)c1cc(-c2cccnc2)cnc1N`, for which, in assay [1], the maximal response (Emax) was found to be 138%. The outcome in assay [2] was inactive.

With `Cc1ccc(-c2cncc(C(=O)Nc3c(C)cccc3Cl)c2)cc1`, the EC50 in assay [3] came to 1.97 µM. In addition, the Emax in [1] is 603%. Further, the result in assay [2] was inactive.
